According to ChEMBL document CHEMBL1125034, “Design and synthesis of 4H-3,1-benzoxazin-4-ones as potent alternate substrate inhibitors of human leukocyte elastase” (J Med Chem, 1990):
pKi: −log10 of the molar value.

How the values were obtained:
[1] = Partition coefficient (logD7.4); type: physicochemical; settings: octanol/water, pH 7.4
[2] = Alkaline hydrolysis rate of the compound; type: ADME
In short: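 Alkaline hydrolysis rate constants measured at several pH values at 25 °C. Loss of the long-wavelength UV chromophore (λmax typically 300-345 nm) was followed by spectrophotometer.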

[3] = target: T1, Neutrophil elastase (Homo sapiens) (UniProt P08246); assay: Component acylation rate constant for interaction with human leukocyte elastase
T1 sequence (whole entry): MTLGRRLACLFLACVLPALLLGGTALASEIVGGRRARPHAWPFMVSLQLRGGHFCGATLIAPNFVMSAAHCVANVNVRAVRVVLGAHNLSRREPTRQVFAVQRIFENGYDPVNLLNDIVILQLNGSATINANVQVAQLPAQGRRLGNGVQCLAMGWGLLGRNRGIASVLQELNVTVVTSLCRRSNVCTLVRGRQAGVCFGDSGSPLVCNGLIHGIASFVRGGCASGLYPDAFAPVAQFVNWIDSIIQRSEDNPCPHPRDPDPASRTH

[4] = target: T1, Neutrophil elastase (Homo sapiens); assay: Component deacylation rate constant for interaction with human leukocyte elastase
Neutrophil elastase = target: T2, Neutrophil elastase (Homo sapiens, UniProt P08246); assay: Inhibition of human leukocyte elastase
T2 sequence (P08246 whole entry): T1 sequence (whole entry)

Structure (SMILES) | logD [1] | Log kOH- [2] | Log kon [3] | Log koff [4] | pKi (Neutrophil elastase)
CCCCNc1nc2ccccc2c(=O)o1 | 3.1 | 1.09 | – | – | –
CCCNc1nc2cccc(C)c2c(=O)o1 | – | – | 4.75 | -3.47 | –
CCSc1nc2cc(OC)c(OC)cc2c(=O)o1 | – | 1.1 | 5 | – | 5.92
O=c1oc(SCc2ccccc2)nc2ccccc12 | 3.6 | 2.33 | – | – | 7.40
COC(=O)C(CC(C)C)Nc1nc2ccccc2c(=O)o1 (stereo not given) | – | 1.32 | 4.32 | -2.86 | 7.18
Cc1cccc2c(=O)oc(C(F)(F)F)nc12 | – | 3.09 | 4 | – | 6.27
CCCCCCNc1nc2ccccc2c(=O)o1 | 3.8 | 0.96 | – | – | –
Cc1ccc2nc(C)oc(=O)c2c1 | 1.8 | 1.36 | – | – | 4.46
CCOC(=O)[C@H](C)Nc1nc2ccccc2c(=O)o1 | – | 1.31 | 3.41 | -2.65 | 6.06
CCCc1cccc2nc(OCC)oc(=O)c12 | – | 1.17 | 5.49 | -4.15 | 9.64
O=c1oc(N2CCCCC2)nc2ccccc12 | 3 | – | – | – | 6.19
COC(=O)[C@H](Nc1nc2ccccc2c(=O)o1)c1ccccc1 | 2.6 | 1.39 | – | – | 7.56
CNc1nc2cccc(C)c2c(=O)o1 | 2.3 | 0.54 | 3.69 | -0.82 | –
Cc1nc2c(N)cccc2c(=O)o1 | – | 2.61 | 3.3 | – | 5.10
O=c1oc(-c2ccccc2)nc2ccccc12 | – | 1.79 | 4 | – | 5.02
COc1cc2nc(SCc3c[nH]cn3)oc(=O)c2cc1OC | – | 1.31 | 3.84 | -2.12 | 5.96
Cc1nc2cc3ccccc3cc2c(=O)o1 | 2.8 | 2.19 | – | – | 5.14
Cc1cccc2nc(OCC(C)C)oc(=O)c12 | – | – | 3.85 | -4.95 | 8.80
Nc1ccc(CNc2nc3ccccc3c(=O)o2)cc1 | 2 | 1.36 | – | – | 5.91
CC(C)NC(=O)[C@H](CCC(N)=O)Nc1nc2ccccc2c(=O)o1 | -0.3 | 1.3 | – | – | 6.26
O=C(c1nc2ccccc2c(=O)o1)[C@@H]1CCCN1 | – | 1.69 | 2.95 | -3 | 5.95
CC(=O)NCc1nc2ccccc2c(=O)o1 | – | 1.86 | 2.24 | -2.88 | 5.12
COc1cc(C)c2c(=O)oc(NC(C)C)nc2c1 | – | -0.42 | 4.32 | -3.1 | 7.42
CCc1cc(N)cc2nc(NC(C)C)oc(=O)c12 | 1.6 | -1.26 | – | – | 7.77
CCCCN(CCCC)c1nc2ccccc2c(=O)o1 | – | -0.57 | 2.43 | -2.91 | 5.34

Structure (SMILES) | logD [1] | Log kOH- [2] | Log kon [3] | Log koff [4] | pKi (Neutrophil elastase)
CC(C)CN(CC(C)C)c1nc2ccccc2c(=O)o1 | – | 0.68 | 2.18 | -3.01 | 5.19
Cc1ccc2c(=O)oc(NC(C)C)nc2c1C | 3.8 | 0.46 | – | – | 6.15
CCOc1nc2cc(N)cc(CC)c2c(=O)o1 | 2.7 | -0.54 | – | – | 8.00
CCSc1nc2ccc(NC(C)=O)cc2c(=O)o1 | – | 2.24 | 4 | – | 5.84
CCCC(C)Nc1nc2cccc(C)c2c(=O)o1 (stereo not given) | – | – | 3.7 | -2.43 | 6.13
Cc1cccc2nc(C(F)(F)C(F)(F)C(F)(F)F)oc(=O)c12 | 2.9 | 2.75 | – | – | 7.51
CCSc1nc2c(C)cccc2c(=O)o1 | – | 2.01 | 6.3 | – | 7.55
Cc1cccc2c(=O)oc(C(C)(C)C)nc12 | 4 | 0.82 | – | – | 4.26
CCc1cccc2c(=O)oc(NC(C)C)nc12 | – | – | 4.38 | -1.62 | 6.00
CCCc1cc(N(C)C)cc2nc(NC(C)C)oc(=O)c12 | – | -2 | 2.81 | -3.74 | 6.55
Cc1cccc2nc(NC(C)C)oc(=O)c12 | 3 | 0.41 | – | – | –
CC(=O)Nc1ccc2c(=O)oc(NC(C)C)nc2c1 | 1.2 | 0.92 | – | – | 6.83
CCOc1nc2cccc(C(Br)Br)c2c(=O)o1 | – | 2.5 | 7 | -2.33 | 9.33
O=c1oc(Nc2ccccc2)nc2ccccc12 | 3.5 | 1.18 | – | – | 4.96
Cc1nc2ccccc2c(=O)o1 | 1.3 | 1.69 | – | – | 5.32
CCC(CC)Nc1nc2cccc(C)c2c(=O)o1 | – | – | 3.89 | -2.25 | 6.14
CNc1nc2ccccc2c(=O)o1 | 1.7 | 1.38 | – | – | –
O=c1oc(C(F)(F)F)nc2ccccc12 | 1.9 | 3.52 | – | – | 6.77
C/C=C/c1cccc2nc(OCC)oc(=O)c12 | – | 1.41 | 5.54 | -4.18 | 9.72
CCCNC(=O)Nc1ccc2c(=O)oc(NC(C)C)nc2c1 | – | 0.39 | 4.1 | -1.77 | 5.87
COc1cccc2nc(Nc3ccccc3)oc(=O)c12 | 3.1 | 0.41 | – | – | 3.80
NC(=O)[C@H](Cc1ccccc1)Nc1nc2ccccc2c(=O)o1 | – | 1.26 | 3.08 | -3.42 | 6.50
CCC(C)CNc1nc2cccc(C)c2c(=O)o1 (stereo not given) | – | – | 2.05 | -4.13 | 6.18
CCc1ccc2c(=O)oc(NC(C)C)nc2c1 | 3.2 | 0.69 | – | – | 6.74
Cc1cc(N(C)C)cc2nc(NC(C)C)oc(=O)c12 | – | -1.61 | 2.01 | -3.89 | 5.90

Structure (SMILES) | logD [1] | Log kOH- [2] | Log kon [3] | Log koff [4] | pKi (Neutrophil elastase)
CC[C@H](C)[C@H](Nc1nc2ccccc2c(=O)o1)C(=O)OC | 2.6 | 1.32 | – | – | 6.67
Cc1nc2c(C)cccc2c(=O)o1 | 2.1 | 1.18 | – | – | 5.13
NC(=O)[C@@H]1CCCN1c1nc2ccccc2c(=O)o1 | 0.4 | 1.21 | – | – | 6.62
Cc1cc(C)c2c(=O)oc(NC(C)C)nc2c1 | – | -0.23 | 3.41 | -4.82 | 8.23
COC(=O)C(Nc1nc2ccccc2c(=O)o1)c1ccccc1 (stereo not given) | 2.6 | 1.39 | – | – | 7.33
CCSc1nc2ccccc2c(=O)o1 | 3 | 2.19 | – | – | 8.09
CC(C)Nc1nc2cc(N(C)C)ccc2c(=O)o1 | – | -0.74 | 3 | -3.32 | 6.32
CSc1nc2cccc(C)c2c(=O)o1 | – | 1.9 | 5.4 | -3.45 | 8.85
CCc1cc(N)cc2nc(N3CCCC3C(=O)N[C@@H](CC(C)C)C(N)=O)oc(=O)c12 (stereo not given in full) | 1.6 | -1.08 | – | – | 6.94
CCOc1nc2cc(N(C)C)ccc2c(=O)o1 | – | -0.1 | 3.46 | -4.85 | 8.31
CC(C)Cc1nc2ccccc2c(=O)o1 | – | – | 4.3 | – | 5.59
COc1cc2nc(SCc3ccccc3)oc(=O)c2cc1OC | – | 0.96 | 3.76 | -1.91 | 5.67
COC(=O)[C@H](CC(C)C)Nc1nc2cccc(C)c2c(=O)o1 | 3.7 | 0.59 | – | – | 6.60
CCNc1ccc2c(=O)oc(NC(C)C)nc2c1 | 2.4 | – | – | – | 6.16
COC(=O)[C@H](CC(C)C)Nc1nc2cc(C)cc(C)c2c(=O)o1 | 4 | -0.18 | – | – | 5.90
CC(C)NC(=O)[C@H](CC(N)=O)Nc1nc2ccccc2c(=O)o1 | 0.2 | 1.45 | – | – | 5.67
O=c1oc(NCc2ccccc2)nc2ccccc12 | 2.8 | 1.12 | – | – | 6.02
CCCNc1nc2ccccc2c(=O)o1 | 2.4 | – | – | – | –
CC(C)N(c1nc2ccccc2c(=O)o1)C(C)C | 3.7 | 0.79 | – | – | 5.59
O=c1oc(NC2CCCCC2)nc2ccccc12 | 3.5 | 0.89 | – | – | 6.95
CCCCCCCCNc1nc2ccccc2c(=O)o1 | – | 0.03 | – | – | 4.50
NC(=O)C1CCCN1c1nc2ccccc2c(=O)o1 (stereo not given) | 0.4 | 1.21 | – | – | 6.75
CCN(CC)c1ccc2c(=O)oc(NC(C)C)nc2c1 | – | -0.99 | – | – | 5.26
CCOC(=O)CCCNc1nc2ccccc2c(=O)o1 | 2.3 | 1.21 | – | – | 4.73
Cc1cc(N)cc2nc(NC(C)C)oc(=O)c12 | – | -1.09 | 2.36 | -4.75 | 7.11
